Measured values as given in publication PMC11439047 (Nature Communications, 2024).
Residue numbers refer to the chain shown, from its start.

Assays:
Assay in all cases: Saturation radioligand binding with [3H]-α,β-methylene ATP
P2X1 receptor L218T = target: T1, P2X1 receptor L218T (Homo sapiens, UniProt P51575, L218T)
T1 sequence (P51575 1-399 L218T): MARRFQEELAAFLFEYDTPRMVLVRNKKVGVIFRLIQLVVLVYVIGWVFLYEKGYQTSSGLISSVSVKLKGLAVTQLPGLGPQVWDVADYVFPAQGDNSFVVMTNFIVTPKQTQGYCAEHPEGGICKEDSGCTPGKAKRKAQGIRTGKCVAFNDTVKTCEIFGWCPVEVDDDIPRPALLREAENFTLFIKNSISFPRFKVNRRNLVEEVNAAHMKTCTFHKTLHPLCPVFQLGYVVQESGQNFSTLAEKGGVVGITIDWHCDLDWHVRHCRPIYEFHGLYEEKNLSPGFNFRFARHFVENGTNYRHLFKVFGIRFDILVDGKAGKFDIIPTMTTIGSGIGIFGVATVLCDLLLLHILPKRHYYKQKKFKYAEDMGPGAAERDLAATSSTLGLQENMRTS
In short: (§1)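 Whole HEK293 Flp-In T-REx cells stably expressing receptor, tetracycline-induced (150 ng/ml, 2 days), 15,000 cells/well, washed in HEPES binding buffer pH 7.4 with Ca2+/Mg2+. Increasing [3H]-α,β-methylene ATP added, 3 h room temperature with gentle agitation; non-specific binding with 10 μM ATP. Ice-cold 0.9% NaCl washes, scintillation counting (CCPM). Specific binding fitted one-site; values above 300 nM termed not defined.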

P2X1 receptor E282A = target: T2, P2X1 receptor E282A (Homo sapiens, UniProt P51575, E282A)
T2 sequence (P51575 1-399 E282A): T1 sequence (P51575 1-399 L218T) with T218L, E282A
In short: as §1

P2X1 receptor R139A = target: T3, P2X1 receptor R139A (Homo sapiens, UniProt P51575, R139A)
T3 sequence (P51575 1-399 R139A): T1 sequence (P51575 1-399 L218T) with R139A, T218L
In short: as §1

P2X1 receptor F188L = target: T4, P2X1 receptor F188L (Homo sapiens, UniProt P51575, F188L)
T4 sequence (P51575 1-399 F188L): T1 sequence (P51575 1-399 L218T) with F188L, T218L
In short: as §1

P2X1 receptor D170A = target: T5, P2X1 receptor D170A (Homo sapiens, UniProt P51575, D170A)
T5 sequence (P51575 1-399 D170A): T1 sequence (P51575 1-399 L218T) with D170A, T218L

P2X1 receptor E122A = target: T6, P2X1 receptor E122A (Homo sapiens, UniProt P51575, E122A)
T6 sequence (P51575 1-399 E122A): T1 sequence (P51575 1-399 L218T) with E122A, T218L

- binding affinity compared to WT-P2X1 (P2X1 receptor L218T): similar
- binding affinity compared to WT-P2X1 (P2X1 receptor E282A): similar
- fold decrease in affinity compared to WT-P2X1 (P2X1 receptor R139A): 6 fold
- binding affinity compared to WT-P2X1 (P2X1 receptor F188L): similar
SMILES: Nc1ncnc2c1ncn2[C@@H]1O[C@H](COP(=O)(O)CP(=O)(O)OP(=O)(O)O)[C@@H](O)[C@H]1O [α,β-methylene ATP]
- binding affinity compared to WT-P2X1 (P2X1 receptor D170A): beyond the threshold that could be accurately measured
- binding affinity compared to WT-P2X1 (P2X1 receptor E122A): beyond the threshold that could be accurately measured
